Laboratory results published in the array DNA melting data of Ke et al. (doi:10.1101/2024.01.08.574731).

Columns and labels:
[1] = folding enthalpy; higher = less favourable; fluorescence melt of hairpins on a sequencing array, two-state fit; conditions: sodium 0.088 M
In short: (§1)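 Melting temperature and folding enthalpy were derived from bootstrapped two-state fits. The fitted temperatures were raised by 9.35 °C to agree with UV melts, and four replicates were combined by inverse variance. The underlying data were Cy3 fluorescence images of library hairpins, with annealed Cy3 and quencher oligos, on a sequenced MiSeq flow cell in 50 mM Na-HEPES pH 8.0, 25 mM NaCl, taken in 2.5 °C steps up to 60 °C, normalised to pre-quench Cy3 and to control constructs.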

[2] = melting temperature; fluorescence melt of hairpins on a sequencing array, two-state fit, raised by 9.35 °C to match UV melts; conditions: sodium 0.088 M
In short: as §1

Sequence	folding enthalpy [1] [kcal/mol]	Tm [2] [°C]
GGTGGAGGAAACTCTACC (((.(((....))).)))	-35.8	48
GGTGGCCGAAAGGCTACC (((.(((....))).)))	-29.6	67.3
GGTGGCGAAAGCCAAACC ((((((....)))..)))	-14.2	47.2
GGTGGCGAAAGCCAACC ((((((....))).)))	-16.9	64.5
GGTGGCGAAAGCCAGACC ((((((....)))..)))	-12.6	46.9
GGTGGCGAAAGCCATACC ((((((....)))..)))	-12	45.6
GGTGGCGAAAGCCTACC ((((((....))).)))	-17.1	56.2
GGTGGGGGAAACCCTACC (((.(((....))).)))	-27.1	52.7
GGTGGGGGAAACCTCACC ((((.((....)).))))	-39.5	53.5
GGTGGGTCGAAAGACACC (((..(((....))))))	-12.4	50.9
GGTGGTGGAAACACTACC (((.(((....))).)))	-29.8	52.9
GGTGGTGGAAACACTGCC ((..(((....)))..))	-25.5	47.2
GGTGGTGGAAACGCTACC (((.(.(....).).)))	-28.1	40.4
GGTGTCACGAAAGTGACC (((..(((....))))))	-10.2	50
GGTGTCGAAAGACAAACC ((((((....)))..)))	-16.6	44.4
GGTGTCGAAAGACACACC ((((((....)))..)))	-9.34	52.5
GGTGTCGAAAGACGAACC ((((((....)))..)))	-18.8	40.9
GGTGTCGGAAACAACACC (((((.(....).)))))	-36.1	45.2
GGTGTCGGAAACGGTACC (((..((....))..)))	-28.6	40.9
GGTGTGGAAACACACC ((((((....))))))	-30.2	66.6
GGTGTGGGAAACTACGCC ((.((.(....).)).))	-29.6	43.4
GGTGTTGGAAACAACATC (.(((((....))))).)	-24.3	48.2
GGTTAACGAAAGTTGACC (((.(((....))).)))	-27.6	53.2

Sequence	folding enthalpy [1] [kcal/mol]	Tm [2] [°C]
GGTTAAGGAAACCTAACC (((((.(....).)))))	-25	35.2
GGTTAAGGAAACTTAGCC ((.((((....)))).))	-28	38.5
GGTTACGAAAGTAAGACC ((((((....)))..)))	-15	34.5
GGTTACGAAAGTACAACC ((((((....)))..)))	-19.1	36.1
GGTTACGAAAGTACACC ((((((....))).)))	-22.7	42.2
GGTTACGGAAACGTGACC (((.(((....))).)))	-36.4	53.4
GGTTACGGAAACGTGATC (.(.(((....))).).)	-16.3	30.4
GGTTACTCGAAAGAGACC (((..(((....))))))	-11.8	25
GGTTAGCGAAAGCTCACC (((.(((....))).)))	-26.6	49.1
GGTTAGGGAAACCTAATC (.(((((....))))).)	-27.7	37.9
GGTTAGGGAAACTTGACC (((.(.(....).).)))	-18.9	28
GGTTATCGAAAGATTACC (((.(((....))).)))	-31.1	43.5
GGTTATGGAAACATAATC (.(((((....))))).)	-31.2	36
GGTTATGGAAACGTAACC (((((.(....).)))))	-40.6	45.8
GGTTCAGGAAACTGAACC (((((((....)))))))	-41.4	63.8
GGTTCAGGAAACTGAATC (.(((((....))))).)	-30.1	44.2
GGTTCAGGAAACTGAGCC ((.((((....)))).))	-30.2	50
GGTTCCACGAAAGTGACC (((..(((....))))))	-15.1	31.6
GGTTCCCGAAAGGGTACC (((.(((....))).)))	-33.6	57.5
GGTTCCGAAAGGAGCACC ((((((....)))..)))	-13.8	39.1
GGTTCCGAAAGGATAACC ((((((....)))..)))	-20.5	43.5
GGTTCCGAAAGGATACC ((((((....))).)))	-28.1	48.8
GGTTCCGGAAACGGAATC (.(((((....))))).)	-23.9	51.4

Sequence	folding enthalpy [1] [kcal/mol]	Tm [2] [°C]
GGTTCCGGAAACGGGACC (((.(((....))).)))	-47.1	58.5
GGTTCGGGAAACCGAATC (.(((((....))))).)	-27.1	50.6
GGTTCGGGAAACCGAGCC ((.((((....)))).))	-40.4	58.3
GGTTCGGGAAACTGAACC (((((.(....).)))))	-47.2	53.2
GGTTCGGGAAACTGGACC (((.(.(....).).)))	-29.2	41.2
GGTTCTGCGAAAGCAACC (((..(((....))))))	-12.3	31.1
GGTTGAGGAAACCCAACC (((((.(....).)))))	-39.4	45.2
GGTTGAGGAAACTCAGCC ((.((((....)))).))	-33.4	50
GGTTGAGGAAACTCAGTC (..((((....))))..)	-14.5	30.9
GGTTGAGGAAACTTAACC ((((.((....)).))))	-31.9	39.8
GGTTGCACGAAAGTGACC (((..(((....))))))	-11.2	34.2
GGTTGCCGAAAGGCTACC (((.(((....))).)))	-29.6	61.8
GGTTGCGAAAGCAAACC ((((((....))).)))	-20	61.8
GGTTGCGAAAGCACTACC ((((((....)))..)))	-11.9	37.4
GGTTGCGAAAGCAGGACC ((((((....)))..)))	-19.2	37.8
GGTTGCGAAAGCAGTACC ((((((....)))..)))	-16.9	43.3
GGTTGCGCGAAAGCGACC (((..(((....))))))	-18	42.8
GGTTGCGGAAACACAACC (((((.(....).)))))	-40	48.4
GGTTGCGGAAACGCAATC (.(((((....))))).)	-28.9	54.9
GGTTGCGGAAACGTAACC ((((.((....)).))))	-47.9	54
GGTTGGAAACAACC (((((....)))))	-29.6	54.9
GGTTGGGGAAACCCAATC (.(((((....))))).)	-26.2	48.7
GGTTGGGGAAACCCGACC (((.(((....))).)))	-32.4	56.7

Sequence	folding enthalpy [1] [kcal/mol]	Tm [2] [°C]
GGTTGTGAAAACAACC ((((((....))))))	-40.1	61.5
GGTTGTGGAAACATGACC (((..((....))..)))	-30.9	39.2
GGTTTACGAAAGTAGACC (((.(((....))).)))	-34.9	51
GGTTTAGGAAACTAGACC (((.(((....))).)))	-30.2	37.5
GGTTTATCGAAAGATACC (((..(((....))))))	-12.3	28
GGTTTCCGAAAGGATACC (((.(((....))).)))	-36.7	50.5
GGTTTCGAAAGAACACC ((((((....))).)))	-26.8	37.6
GGTTTCGAAAGAAGACC ((((((....))).)))	-19.5	36.8
GGTTTCGAAAGAATCACC ((((((....)))..)))	-13	26.7
GGTTTCGGAAACGAAGCC ((.((((....)))).))	-28.2	51.4
GGTTTGACGAAAGTCACC (((..(((....))))))	-10.6	30.4
GGTTTGCGAAAGCAACC (((.(((....))))))	-17.2	52.4
GGTTTGCGAAAGCAGACC (((.(((....))).)))	-34.8	59.5
GGTTTGGAAACAAACC ((((((....))))))	-41.6	56.5
GGTTTTCGAAAGAAACC (((.(((....))))))	-23.1	44.8
GGTTTTCGAAAGAAGACC (((.(((....))).)))	-31.4	48.1
GGTTTTCGAAAGAATACC (((.(((....))).)))	-30.8	42.3
GGTTTTGGAAACAAAACC (((((((....)))))))	-50.2	58.6
GGTTTTGGAAACAGAACC ((((.((....)).))))	-36.7	42.1
GTAAACGAAAGTTCTTAC ((((((....)))..)))	-11	24.7
GTAAACGAAAGTTGTAC ((((((....))).)))	-13.7	31.2
GTAAACGAAAGTTGTTAC ((((((....)))..)))	-10.1	23.7
